This is an account of results in PMC4001804 (Journal of pharmaceutical sciences, 2014).

Read-outs that look alike come from different tables or passages of the source.

For series [1] the following is noted: 10 μg/kg (2.4 nmoles/kg) iv bolus dose; ref 10 (Jones et al.); cited from earlier work.
Details of series [2]: species or system female Sprague-Dawley rats. The conditions noted are these: female, Sprague-Dawley, rat, in vivo.
Series [3] is described as follows: Single-dose subcutaneous serum pharmacokinetics, analysis of individual animals. The series is classed as in vivo, female Sprague-Dawley rats. The gist of the method:
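Three-month-old female rats (200–240 g), acclimated two weeks, n = 4, got one subcutaneous dose. Tail-vein blood was drawn at 0, 2, 5, 10, 20, 30, 60, 180 and 360 min, clotted at ambient temperature, spun 14,000 rpm 10 min refrigerated, and serum stored at −80°C. Immunoreactive hPTH(1-34) was measured by ELISA. Parameters came from individual animals; half-life was reported as geometric mean.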

In the case of `CC[C@H](C)[C@H](NC(=O)[C@H](CCC(=O)O)NC(=O)[C@H](CO)NC(=O)[C@@H](NC(=O)[C@@H](N)CO)C(C)C)C(=O)N[C@@H](CCC(N)=O)C(=O)N[C@@H](CC(C)C)C(=O)N[C@@H](CCSC)C(=O)N[C@@H](Cc1cnc[nH]1)C(=O)N[C@@H](CC(N)=O)C(=O)N[C@@H](CC(C)C)C(=O)NCC(=O)N[C@@H](CCCCN)C(=O)N[C@@H](Cc1cnc[nH]1)C(=O)N[C@@H](CC(C)C)C(=O)N[C@@H](CC(N)=O)C(=O)N[C@@H](CO)C(=O)N[C@@H](CCSC)C(=O)N[C@@H](CCC(=O)O)C(=O)N[C@@H](CCCN=C(N)N)C(=O)N[C@H](C(=O)N[C@@H](CCC(=O)O)C(=O)N[C@@H](Cc1c[nH]c2ccccc12)C(=O)N[C@@H](CC(C)C)C(=O)N[C@@H](CCCN=C(N)N)C(=O)N[C@@H](CCCCN)C(=O)N[C@@H](CCCCN)C(=O)N[C@@H](CC(C)C)C(=O)N[C@@H](CCC(N)=O)C(=O)N[C@@H](CC(=O)O)C(=O)N[C@H](C(=O)N[C@@H](Cc1cnc[nH]1)C(=O)N[C@@H](CC(N)=O)C(=O)N[C@@H](Cc1ccccc1)C(=O)O)C(C)C)C(C)C` [PTH(1-34), teriparatide], the values for the clearance in series [1] and in series [2] were 98 mL/min/kg and 83 mL/min/kg, respectively. Further, in series [2] (sc), the bioavailability – broadly, the share of a dose that reaches the circulation, judged against a reference dose that is usually intravenous – is 47%. In addition, the half-life – broadly, the time needed for the level to fall by half in the phase considered – in series [3] (female, Sprague-Dawley, rat, serum, sc, 19.4 nmoles/kg) came to 59 min. The “Time by which serum concentrations returned to background levels” value in series [3] (single sc dose 19.4 nmoles/kg) is at most 6 h.
